In ChEMBL document CHEMBL4613263, “Optimization of Tetrahydroindazoles as Inhibitors of Human Dihydroorotate Dehydrogenase and Evaluation of Their Activity and In Vitro Metabolic Stability” (J Med Chem, 2020):
In brackets after ≈: the same amount, converted by molar mass. Activity calls are given as the source filed them. No cut-off for these calls is given here.

Legend:
[1] = biological target: T1, Dihydroorotate dehydrogenase (quinone), mitochondrial (Homo sapiens, UniProt Q02127); test: Inhibition of DHODH in human ARN8 cells assessed as increase in p53 level at 20 nM incubated for 24 hrs in presence of pan-caspase inhibitor, Z-VAD-FMK by Western blot analysis; format: cell-based
T1 sequence (Q02127 whole entry): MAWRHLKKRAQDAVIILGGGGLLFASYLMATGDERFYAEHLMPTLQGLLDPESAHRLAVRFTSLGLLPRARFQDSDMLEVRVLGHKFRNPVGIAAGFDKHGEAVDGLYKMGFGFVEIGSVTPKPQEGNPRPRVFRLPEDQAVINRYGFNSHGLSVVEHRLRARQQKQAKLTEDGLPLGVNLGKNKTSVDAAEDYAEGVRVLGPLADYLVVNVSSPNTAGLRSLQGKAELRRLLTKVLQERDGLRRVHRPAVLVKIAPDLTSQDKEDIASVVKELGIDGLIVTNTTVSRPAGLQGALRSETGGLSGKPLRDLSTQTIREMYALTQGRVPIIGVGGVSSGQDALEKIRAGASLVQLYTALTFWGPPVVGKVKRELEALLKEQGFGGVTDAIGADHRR
How it was run: (§1)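 ARN8 cells treated 24 h at 20 nM, with 20 µM Z-VAD-FMK or vehicle added 4.5 h before harvest. Etoposide arm was 20 µM for 1 h alongside Z-VAD-FMK. Lysates normalized for protein and analysed by western blot for p53, p-Ser15 p53, γ-H2AX, H2AX and cleaved PARP (85 kDa) against stain-free total-protein loading.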

[2] = biological target: T1, Dihydroorotate dehydrogenase (quinone), mitochondrial; test: Inhibition of […] in human ARN8 cells assessed as decrease in Bcl2 protein expression at 20 nM incubated for 24 hrs in presence of pan-caspase inhibitor, Z-VAD-FMK by Western blot analysis; format: cell-based
[3] = biological target: T1, Dihydroorotate dehydrogenase (quinone), mitochondrial; test: Inhibition of DHOH in human ARN8 cells assessed as cleaved PARP level at 20 nM incubated for 24 hrs treated with pan-caspase inhibitor, Z-VAD-FMK for 4.5 hrs prior to harvesting by Western blot analysis; format: cell-based; how it was run: as §1
[4] = biological target: T1, Dihydroorotate dehydrogenase (quinone), mitochondrial; test: Inhibition of DHOH in human ARN8 cells assessed as gammaH2AX level at 20 nM incubated for 24 hrs treated with pan-capse inhibitor, Z-VAD-FMK for 4.5 hrs prior to harvesting by Western blot analysis; format: cell-based; how it was run: as §1
[5] = Metabolic stability in human liver microsomes assessed as half life at 1 uM incubated for 60 mins by LC-MS/MS analysis; format: ADME, Microsome; details: liver microsomes
How it was run: (§2)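 Compound at 1 µM with 1.0 mg/mL human or mouse liver microsomes in 50 mM potassium phosphate pH 7.4, preincubated 5 min at 37 °C. Started with 1 mM NADPH (or blank buffer). Quenched with cold acetonitrile containing glipizide at 0, 5, 15, 30, 60 min. Parent loss tracked by LC-MS/MS in MRM mode; t½ = 0.693/k from slope of peak-area ratio versus time.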

[6] = biological target: T1, Dihydroorotate dehydrogenase (quinone), mitochondrial; test: Inhibition of […] in human ARN8 cells assessed as increase in Bax protein expression at 20 nM incubated for 24 hrs in presence of pan-caspase inhibitor, Z-VAD-FMK by Western blot analysis; format: cell-based
[7] = Cytotoxicity against human HNDF cells assessed as reduction in cell viability incubated for 72 hrs by SRB assay; format: cell-based; details: Homo sapiens, 72 h; read-out: IC50
How it was run: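 Human normal dermal fibroblasts seeded at 15×10^2 per well and left 24 h, then exposed to compound for 72 h with 0.1% DMSO final. Cells fixed with TCA at 4 °C for 1 h, stained with SRB, solubilized in 10 mM Tris and read at 490 nm. Values normalized to DMSO control. Tabulated means come only from experiments where IC50 fell below 10 000 nM.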

[8] = biological target: T1, Dihydroorotate dehydrogenase (quinone), mitochondrial; test: Inhibition of DHODH in human ARN8 cells assessed as induction of DNA damage by measuring increase in gammaH2AX level at 20 nM incubated for 24 hrs by Western blot analysis; format: cell-based
How it was run: (§3)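 ARN8 cells seeded at 15×10^4 per well and left 24 h. Treated 24 h at 20 nM, or with etoposide at 20 µM for 1 h, with 100 µM uridine where indicated. Lysates made in LDS buffer and protein-normalized, then run on 4–15% gels and transferred to PVDF. Phospho-proteins blocked in BSA, others in milk; primary antibodies overnight at 4 °C, ECL detection. Loading judged by stain-free total protein.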

[9] = biological target: T1, Dihydroorotate dehydrogenase (quinone), mitochondrial; test: Inhibition of recombinant human DHODH using dihydroorotic acid as substrate in presence of 2 nM of DHODH by DCIP assay
[10] = biological target: T1, Dihydroorotate dehydrogenase (quinone), mitochondrial; test: Inhibition of […] in human ARN8 cells assessed as increase in Bax protein expression at 20 nM incubated for 24 hrs by Western blot analysis; format: cell-based
[11] = biological target: T1, Dihydroorotate dehydrogenase (quinone), mitochondrial; test: Inhibition of recombinant human DHODH using dihydroorotic acid as substrate measured for 68 mins by DCIP based colorimetric assay
[12] = biological target: T1, Dihydroorotate dehydrogenase (quinone), mitochondrial; test: Inhibition of DHOH in human ARN8 cells assessed as increase in YOYO3 positive cells at 20 nM incubated for 48 hrs in presence of pan-caspase inhibitor, Z-VAD-FMK measured every 2 hrs by YOYO-3 staining based live cell imaging analysis
How it was run: (§4)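 ARN8 cells seeded at 4×10^3 per well and left 24 h, then given 20 nM compound in medium containing 2 µM caspase-3/7 substrate and 0.3 µM YOYO-3 (0.2% DMSO). Where indicated, 100 µM uridine or 20 µM Z-VAD-FMK was added. Cells imaged every 2 h for 48.5 h in an IncuCyte. Positive-cell counts per mm² normalized to confluence %; mean ± SD of three technical replicates.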

[13] = biological target: T1, Dihydroorotate dehydrogenase (quinone), mitochondrial; test: Inhibition of DHOH in human ARN8 cells assessed as increase in caspase 3/7 activity at 20 nM incubated for 48 hrs in presence of pan-caspase inhibitor, Z-VAD-FMK by live cell imaging analysis; format: cell-based; how it was run: as §4
[14] = biological target: T1, Dihydroorotate dehydrogenase (quinone), mitochondrial; test: Inhibition of DHOH in human ARN8 cells assessed as increase in YOYO3 positive cells at 20 nM incubated for 48 hrs measured every 2 hrs by YOYO-3 staining based live cell imaging analysis; how it was run: as §4
[15] = Kinetic aqueous solubility of compound in Prima HT solution at pH 7.4 incubated for 4 hrs by UV-spectrophotometry; format: physicochemical; details: read-out: Kinetic_solubility
How it was run: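 20 mM DMSO stocks diluted 100× into Prima HT buffer at pH 7.4 and shaken 4 h at rt. Samples filtered through 0.22 µm, mixed 1:1 with isopropanol and scanned by UV from 190–400 nm against stock reference standards.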

[16] = biological target: T1, Dihydroorotate dehydrogenase (quinone), mitochondrial; test: Inhibition of DHODH in human ARN8 cells assessed as increase in p53 level at 20 nM incubated for 24 hrs by Western blot analysis; format: cell-based; how it was run: as §3
[17] = biological target: T1, Dihydroorotate dehydrogenase (quinone), mitochondrial; test: Inhibition of DHOH in human ARN8 cells assessed as increase in YOYO3 positive cells at 20 nM incubated for 48 hrs in presence of 100 uM […], uridine measured every 2 hrs by YOYO-3 staining based live cell imaging analysis; how it was run: as §4
[18] = biological target: T1, Dihydroorotate dehydrogenase (quinone), mitochondrial; test: Inhibition of DHODH in human ARN8 cells assessed as induction of DNA damage by measuring increase in p53 phosphorylation at Ser15 at 20 nM incubated for 24 hrs by Western blot analysis; format: cell-based; how it was run: as §3
[19] = Metabolic stability in CD-1 mouse liver microsomes assessed as half life at 1 uM incubated for 60 mins by LC-MS/MS analysis; format: ADME, Microsome; details: CD-1, mouse, liver microsomes; how it was run: as §2
[20] = biological target: T1, Dihydroorotate dehydrogenase (quinone), mitochondrial; test: Inhibition of DHODH in human ARN8 cells assessed as activation of p53-dependent transcription at 0.05 to 10 uM incubated for 16 hrs by CPRG assay; format: cell-based
How it was run: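 ARN8 cells carrying the RGCΔFos-LacZ p53 reporter seeded at 2×10^4 per well and left 24 h, then treated 16 h (0.1% DMSO final, ±100 µM uridine). Cells washed, lysed and frozen at −20 °C for at least 2 h. β-galactosidase measured with CPRG substrate at pH 7.5, read at 590 nm after 24 h. Result is fold change vs DMSO; mean ± SD of three technical replicates.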

[21] = biological target: T1, Dihydroorotate dehydrogenase (quinone), mitochondrial; test: Inhibition of DHOH in human ARN8 cells assessed as increase in caspase 3/7 activity at 20 nM incubated for 48 hrs by live cell imaging analysis; format: cell-based; how it was run: as §4

inhibition [1]: Active
inhibition [2]: Active
inhibition [3]: inactive
inhibition [4]: inactive
half-life at 1 µM [5]: > 60 min
inhibition [6]: Active
IC50 [9]: 2.3 nM
inhibition [10]: Active
IC50 [11]: < 5 nM
inhibition [12]: inactive
inhibition [13]: inactive
inhibition [14]: Active
solubility kinetic at 4 h [15]: 74 µM (≈ 28.1 µg/mL)
inhibition [16]: Active
inhibition [17]: inactive
half-life at 1 µM [19]: 36 min
inhibition [20]: Active
inhibition [21]: Active
SMILES: O=C(N[C@@H]1CCCc2c1cnn2-c1ccccc1F)c1ncn2c1CCCC2
IC50 [7]: > 10000 nM
inhibition [8]: Active
inhibition [18]: Active
